Reference: ChEMBL document CHEMBL4396917, “Synthesis and biological evaluation of novel benzylidene-succinimide derivatives as noncytotoxic antiangiogenic inhibitors with anticolorectal cancer activity in vivo” (Eur J Med Chem, 2019)
Calls of active or inactive are those of the source. No cut-off for these calls is given here.

Assays:
HUVEC [1] = test: Effect on total FAK expression in VEGF-induced HUVEC at 1 to 20 uM pre-incubated for 2 hrs followed by VEGF stimulation and measured after 15 mins by Western blot analysis; format: ADME, cell-based; conditions: human, 0.25 h
Outline: (§1)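 HUVECs serum-starved overnight, pretreated with compound (methods: 1, 2.5, 5, 10 μM for 2 h; legend: 1, 5, 10, 20 μM for 1.5 h), then VEGF 50 ng/mL (methods: VEGF165, 15 min; legend: 30 min); lysates equalized by Bradford, ~20 μg protein resolved on gradient SDS-PAGE, immunoblotted, ECL detection.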

HT-29 [2] = test: Induction of apoptosis in human HT-29 cells assessed as late apoptotic cells at 20 uM after 24 hrs by Annexin V-FITC/propidium iodide staining based flow cytometric analysis (reference value: 13.4%); format: cell-based; conditions: ht-29, 24 h
[3] = Induction of apoptosis in VEGF-stimulated HUVEC assessed as viable cells at 20 uM after 24 hrs by Annexin V-FITC/propidium iodide staining based flow cytometric analysis (reference value: 69.6%); format: cell-based; conditions: human, read-out: Activity
Outline: (§2)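 HUVECs plated at 5×10^5 per well and treated 24 h with 1, 5, 10 or 20 μM. Detached and adherent cells were pooled, washed in ice-cold PBS and resuspended in fresh medium. 1×10^5 cells were stained with annexin-V-FITC in annexin-V buffer for 20 min in the dark, then PI (50 μg/mL) was added. Read-out by flow cytometry.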

HUVEC [4] = test: Effect on total AKT expression in VEGF-induced HUVEC at 1 to 20 uM pre-incubated for 2 hrs followed by VEGF stimulation and measured after 15 mins by Western blot analysis; format: ADME, cell-based; conditions: human, 0.25 h; outline: as §1
HUVEC [5] = test: Antiinvasive activity in HUVEC assessed as inhibition of VEGF-induced cell invasion at 1 uM after 6 hrs by crystal violet staining based transwell assay relative to control; format: functional; conditions: Homo sapiens
Outline: (§3)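 Transwell: 1×10⁴ HUVECs in serum-free M200 in top chamber with vehicle or compound; bottom chamber M200 with 10% FBS; 6 h at 37°C; cells on membrane underside fixed in 4% paraformaldehyde, stained 0.1% crystal violet, imaged and counted.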

HUVEC [6] = test: Induction of apoptosis in VEGF-stimulated HUVEC assessed as early apoptotic cells at 10 uM after 24 hrs by Annexin V-FITC/propidium iodide staining based flow cytometric analysis (reference value: 7%); format: cell-based; conditions: human; outline: as §2
HUVEC [7] = test: Effect on total ERK expression in VEGF-induced HUVEC at 1 to 20 uM pre-incubated for 2 hrs followed by VEGF stimulation and measured after 15 mins by Western blot analysis; format: ADME, cell-based; conditions: human, 0.25 h; outline: as §1
HT-29 [8] = test: Downregulation of HIF1-alpha mRNA expression in human HT-29 cells after 24 hrs by RT-qPCR assay; format: functional, cell-based
Outline: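 HT29 cells treated with 1, 5, 10 or 20 μM for 24 h; total RNA extracted with TRIzol; SYBR Green qPCR, 40 cycles of 5 s at 95°C and 60 s at 60°C in 20-μL reactions.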

HT-29 [9] = test: Antitumor activity against human HT-29 cells xenografted in mouse assessed as increase in apoptosis in tumor at 20 to 60 mg/kg, po administered every ither day for 3 weeks and measured at 20 days post treatment by TUNEL assay; format: functional, organism-based
HUVEC [10] = test: Effect on total STAT3 expression in VEGF-induced HUVEC at 1 to 20 uM pre-incubated for 2 hrs followed by VEGF stimulation and measured after 15 mins by Western blot analysis; format: ADME, cell-based; conditions: human, 0.25 h; outline: as §1
[11] = biological target: Vascular endothelial growth factor receptor 2 (Homo sapiens) (UniProt P35968); test: Inhibition of VEGFR2 in VEGF-stimulated HUVEC assessed as downregulation of AKT phosphorylation at Ser473 residue at 1 to 10 uM pre-incubated for 2 hrs followed by VEGF stimulation and measured after 15 mins by Western blot analysis; format: cell-based
Vascular endothelial growth factor receptor 2 (Homo sapiens), sequence (P35968 whole entry): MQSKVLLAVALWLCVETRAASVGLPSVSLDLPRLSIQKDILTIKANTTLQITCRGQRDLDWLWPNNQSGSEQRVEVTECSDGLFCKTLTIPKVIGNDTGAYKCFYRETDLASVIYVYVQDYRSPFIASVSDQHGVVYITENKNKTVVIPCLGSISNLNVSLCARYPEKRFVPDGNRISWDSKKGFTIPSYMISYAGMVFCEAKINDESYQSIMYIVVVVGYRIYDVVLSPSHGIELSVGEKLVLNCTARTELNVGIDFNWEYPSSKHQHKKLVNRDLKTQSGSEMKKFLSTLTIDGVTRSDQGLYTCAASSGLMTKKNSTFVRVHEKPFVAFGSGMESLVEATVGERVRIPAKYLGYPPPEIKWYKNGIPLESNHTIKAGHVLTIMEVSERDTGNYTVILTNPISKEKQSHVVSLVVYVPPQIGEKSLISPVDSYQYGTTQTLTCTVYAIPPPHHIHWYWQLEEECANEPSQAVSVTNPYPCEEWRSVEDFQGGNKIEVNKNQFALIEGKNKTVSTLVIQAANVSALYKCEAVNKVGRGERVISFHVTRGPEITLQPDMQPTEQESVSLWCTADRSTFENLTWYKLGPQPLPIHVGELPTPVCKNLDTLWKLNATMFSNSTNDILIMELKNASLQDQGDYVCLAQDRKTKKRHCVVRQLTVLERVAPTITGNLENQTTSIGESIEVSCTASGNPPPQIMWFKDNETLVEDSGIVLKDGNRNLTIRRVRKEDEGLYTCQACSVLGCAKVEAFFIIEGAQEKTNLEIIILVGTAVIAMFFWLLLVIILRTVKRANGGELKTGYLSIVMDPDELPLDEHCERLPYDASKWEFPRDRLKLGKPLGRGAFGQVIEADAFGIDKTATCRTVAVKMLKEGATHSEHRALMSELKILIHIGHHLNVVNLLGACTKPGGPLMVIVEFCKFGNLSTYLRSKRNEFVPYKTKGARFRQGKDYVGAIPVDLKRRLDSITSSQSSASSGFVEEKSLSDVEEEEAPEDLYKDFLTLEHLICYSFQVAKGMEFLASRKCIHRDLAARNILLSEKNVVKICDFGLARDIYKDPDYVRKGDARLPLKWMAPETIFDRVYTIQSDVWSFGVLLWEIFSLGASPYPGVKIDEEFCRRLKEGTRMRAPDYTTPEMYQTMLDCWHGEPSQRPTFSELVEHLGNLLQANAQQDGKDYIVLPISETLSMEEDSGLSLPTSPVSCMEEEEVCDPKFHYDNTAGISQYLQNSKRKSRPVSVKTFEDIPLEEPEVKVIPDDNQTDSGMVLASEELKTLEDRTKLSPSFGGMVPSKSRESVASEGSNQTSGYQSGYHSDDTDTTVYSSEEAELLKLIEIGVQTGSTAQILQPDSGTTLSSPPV
Outline: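 HUVECs serum-starved overnight, pretreated 2 h with 1, 2.5, 5 or 10 μM compound, then stimulated 15 min with 50 ng/mL VEGF165. Lysed in Tris/EDTA/Triton/deoxycholate/SDS buffer with phosphatase and protease inhibitors. Protein equalized by Bradford, about 20 μg resolved on gradient SDS-PAGE. Blots probed for phospho and total VEGFR2 (Tyr1175), ERK1/2 (Thr202/Tyr204) and AKT (Ser473) against actin, with HRP/ECL detection.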

[12] = Induction of apoptosis in human HT-29 cells assessed as viable cells at 5 uM after 48 hrs by Annexin V-FITC/propidium iodide staining based flow cytometric analysis (reference value: 81.1%); format: cell-based; conditions: read-out: Activity
HT-29 [13] = test: Induction of apoptosis in human HT-29 cells assessed as caspase-3 cleavage up to 20 uM after 24 to 72 hrs by Western blot analysis; format: cell-based
HT-29 [14] = test: Induction of apoptosis in human HT-29 cells assessed as late apoptotic cells at 5 uM after 48 hrs by Annexin V-FITC/propidium iodide staining based flow cytometric analysis (reference value: 12.3%); format: cell-based; conditions: ht-29, 48 h
HUVEC [15] = test: Antiinvasive activity in HUVEC assessed as inhibition of VEGF-induced cell invasion at 20 uM after 6 hrs by crystal violet staining based transwell assay relative to control; format: functional; conditions: Homo sapiens; outline: as §3
HT-29 [16] = test: Induction of apoptosis in human HT-29 cells assessed as necrotic cells at 10 uM after 24 hrs by Annexin V-FITC/propidium iodide staining based flow cytometric analysis (reference value: 3.9%); format: cell-based; conditions: ht-29, 24 h
HUVEC [17] = test: Antiangiogenic activity in HUVEC assessed as inhibition of VEGF-induced capillary like tube formation at 5 uM preincubated with VEGF for 20 mins followed by compound addition measured after 6 hrs by matrigel based tube formation assay relative to control; format: functional; conditions: Homo sapiens
Outline: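 Matrigel (100 μL) set 1 h at 37°C; 2×10⁴ HUVECs in M200 with 10% FBS added per well plus 10 ng/mL VEGF; compound added after 20 min; incubated 6 h at 37°C, then capillary-like structures photographed.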

HT-29 [18] = test: Induction of apoptosis in human HT-29 cells assessed as late apoptotic cells at 5 uM after 72 hrs by Annexin V-FITC/propidium iodide staining based flow cytometric analysis (reference value: 12.3%); format: cell-based; conditions: ht-29, 72 h
[19] = Toxicity in mouse xenografted with human HT-29 cells assessed as body weight at 20 to 60 mg/kg, po administered every other day for 3 weeks; format: organism-based; conditions: in vivo, 504 h
Outline: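 HT29 cells implanted subcutaneously in the right flank of nude mice. At about 100 mm³, mice were randomized to vehicle (0.9% NaCl) or oral compound at 20, 40 and 60 mg/kg, with sunitinib at 40 mg/kg as reference. Body weight and tumor size recorded every other day.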

[20] = biological target: Vascular endothelial growth factor receptor 2 (Homo sapiens) (UniProt P35968); test: Inhibition of VEGFR2 in VEGF-stimulated HUVEC assessed as downregulation of FAK phosphorylation at Tyr925 residue at 1 to 10 uM pre-incubated for 2 hrs followed by VEGF stimulation and measured after 15 mins by Western blot analysis; format: cell-based
Chorioallantoic membrane = test: Antiangiogenic activity in Leghorn chicken fertilized egg chorioallantoic membrane assessed as reduction in number of blood vessel formation at 20 nmol measured after 48 hrs by CAM assay relative to saline treated control; format: functional, tissue-based; conditions: Gallus gallus
Outline: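 Fertile Leghorn eggs incubated at 37.8°C, 40% humidity; window opened on day 7; compound, sunitinib or 0.9% NaCl mixed with DMSO applied on filter paper onto CAM; 48 h incubation, methanol fixation, photography; nascent vessels counted.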

Activity (HUVEC [1]): Not Active
Activity (HUVEC [4]): Not Active
Activity (HUVEC [7]): Not Active
Activity (HUVEC [10]): Not Active
inhibition [11]: Active
inhibition [20]: Active
SMILES: COc1ccc(NC(=O)c2cccc(/C=C3\CC(=O)N(c4ccc(C)cc4)C3=O)c2)cc1
Activity (HT-29 [2]): 17.1%
viability at 24 h, 20 µM [3]: 74.5%
inhibition at 1 µM (HUVEC [5]): 20%
Activity (HUVEC [6]): 10.8%
inhibition (HT-29 [8]): Dose-dependent effect
Activity (HT-29 [9]): Active
viability at 48 h, 5 µM [12]: 76.1%
Activity (HT-29 [13]): Non-Toxic
Activity (HT-29 [14]): 13.1%
inhibition at 20 µM (HUVEC [15]): 70%
Activity (HT-29 [16]): 2.3%
inhibition at 5 µM (HUVEC [17]): 80%
Activity (HT-29 [18]): 12.5%
Activity [19]: Non-Toxic
inhibition (Chorioallantoic membrane): 96.4%
